Results reported in ChEMBL document CHEMBL4689842, “EUbOPEN Chemogenomics Library wave 1” (2021).

System: Fibroblast
Test: Multiplex assay against human fibroblast
Type: toxicity, cell-based
Method in brief: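 Hoechst33342, BioTracker Green Microtubule Cytoskeleton Dye, MitoTracker Red and Annexin V Alexa Fluor 680 were added to live cells at seeding, and imaging on a CQ1 microscope at 37°C and 5% CO2 followed compound addition. Gating by CellPathfinder machine learning separated cells into Hoechst high-intensity objects or normal cells, then normal cells into healthy, pyknosed or fragmented nuclei, then pyknosed cells into mitotic or apoptotic. Per cents of healthy-nucleus cells are reported for the tubulin, mitochondrial-mass and membrane-permeability phenotypes.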

[1] = 12 h, 1 µM, compound concentration 1 uM, replicate 1
[2] = 12 h, 1 µM, compound concentration 1 uM, replicate 2
[3] = 12 h, 10 µM, compound concentration 10 uM, replicate 1
[4] = 12 h, 10 µM, compound concentration 10 uM, replicate 2
[5] = 24 h, 1 µM, compound concentration 1 uM, replicate 1
[6] = 24 h, 1 µM, compound concentration 1 uM, replicate 2
[7] = 24 h, 10 µM, compound concentration 10 uM, replicate 1
[8] = 24 h, 10 µM, compound concentration 10 uM, replicate 2
[9] = 48 h, 1 µM, compound concentration 1 uM, replicate 1
[10] = 48 h, 1 µM, compound concentration 1 uM, replicate 2
[11] = 48 h, 10 µM, compound concentration 10 uM, replicate 1
[12] = 48 h, 10 µM, compound concentration 10 uM, replicate 2

In the case of CCc1cccc(CC)c1NC(=O)c1nn(C)c2c1CCc1cnc(Nc3ccc(C(=O)NC4CCN(C)CC4)cc3OC(F)(F)F)nc1-2, the “Population Apoptotic (%)” value [1] is reported as 62%, the “Population Fragmented Nuclei (%)” value [1] is reported as 22% and the “Population Healthy Nuclei (%)” value [1] is reported as 38%. The “Population Hoechst High Intensity Objects (%)” value [1] was 7%, the “Population Membrane Permeable-Phenotype (%)” value [1] was 24% and the “Population Mitochondria Different-Phenotype (%)” value [1] was 7%. The “Population Mitotic Cells (%)” value [1] was 37%, the “Population Normal (%)” value [1] was 92% and the “Population Pyknosed Nuclei (%)” value [1] was 39%. The “Population Tubulin-Different-Phenotype (%)” value [1] was 47%, the “Total Cell Count” value [1] was 160 and the “Population Apoptotic (%)” value [2] was 40%. For the same compound, the “Population Fragmented Nuclei (%)” value [2] was 1%, the “Population Healthy Nuclei (%)” value [2] was 83% and the “Population Hoechst High Intensity Objects (%)” value [2] was 13%. For the same compound, the “Population Membrane Permeable-Phenotype (%)” value [2] was 5%, the “Population Mitochondria Different-Phenotype (%)” value [2] was 14% and the “Population Mitotic Cells (%)” value [2] was 60%. The “Population Normal (%)” value [2] was 86%, the “Population Pyknosed Nuclei (%)” value [2] was 15% and the “Population Tubulin-Different-Phenotype (%)” value [2] was 18%. The “Total Cell Count” value [2] was 51, the “Population Apoptotic (%)” value [3] was 61% and the “Population Fragmented Nuclei (%)” value [3] was 24%. The “Population Healthy Nuclei (%)” value [3] was 51%, the “Population Hoechst High Intensity Objects (%)” value [3] was 21% and the “Population Membrane Permeable-Phenotype (%)” value [3] was 8%. For the same compound, the “Population Mitochondria Different-Phenotype (%)” value [3] was 26%, the “Population Mitotic Cells (%)” value [3] was 38% and the “Population Normal (%)” value [3] was 78%. For the same compound, the “Population Pyknosed Nuclei (%)” value [3] was 23%, the “Population Tubulin-Different-Phenotype (%)” value [3] was 60% and the “Total Cell Count” value [3] was 139. The “Population Apoptotic (%)” value [4] was 46%, the “Population Fragmented Nuclei (%)” value [4] was 12% and the “Population Healthy Nuclei (%)” value [4] was 70%. The “Population Hoechst High Intensity Objects (%)” value [4] was 5%, the “Population Membrane Permeable-Phenotype (%)” value [4] was 15% and the “Population Mitochondria Different-Phenotype (%)” value [4] was 98%. For the same compound, the “Population Mitotic Cells (%)” value [4] was 53%, the “Population Normal (%)” value [4] was 94% and the “Population Pyknosed Nuclei (%)” value [4] was 17%. For the same compound, the “Population Tubulin-Different-Phenotype (%)” value [4] was 86%, the “Total Cell Count” value [4] was 75 and the “Population Apoptotic (%)” value [5] was 48%. The “Population Fragmented Nuclei (%)” value [5] was 23%, the “Population Healthy Nuclei (%)” value [5] was 40% and the “Population Hoechst High Intensity Objects (%)” value [5] was 11%. The “Population Membrane Permeable-Phenotype (%)” value [5] was 23%, the “Population Mitochondria Different-Phenotype (%)” value [5] was 5% and the “Population Mitotic Cells (%)” value [5] was 52%. The “Population Normal (%)” value [5] was 88%, the “Population Pyknosed Nuclei (%)” value [5] was 35% and the “Population Tubulin-Different-Phenotype (%)” value [5] was 53%. The “Total Cell Count” value [5] was 157, the “Population Apoptotic (%)” value [6] was 37% and the “Population Fragmented Nuclei (%)” value [6] was 7%. The “Population Healthy Nuclei (%)” value [6] was 81%, the “Population Hoechst High Intensity Objects (%)” value [6] was 10% and the “Population Membrane Permeable-Phenotype (%)” value [6] was 5%. For the same compound, the “Population Mitochondria Different-Phenotype (%)” value [6] was 12%, the “Population Mitotic Cells (%)” value [6] was 62% and the “Population Normal (%)” value [6] was 89%. For the same compound, the “Population Pyknosed Nuclei (%)” value [6] was 11%, the “Population Tubulin-Different-Phenotype (%)” value [6] was 19% and the “Total Cell Count” value [6] was 53. For the same compound, the “Population Apoptotic (%)” value [7] was 62%, the “Population Fragmented Nuclei (%)” value [7] was 25% and the “Population Healthy Nuclei (%)” value [7] was 49%. For the same compound, the “Population Hoechst High Intensity Objects (%)” value [7] was 30%, the “Population Membrane Permeable-Phenotype (%)” value [7] was 16% and the “Population Mitochondria Different-Phenotype (%)” value [7] was 40%. The “Population Mitotic Cells (%)” value [7] was 37%, the “Population Normal (%)” value [7] was 69% and the “Population Pyknosed Nuclei (%)” value [7] was 25%. The “Population Tubulin-Different-Phenotype (%)” value [7] was 50%, the “Total Cell Count” value [7] was 161 and the “Population Apoptotic (%)” value [8] was 50%. For the same compound, the “Population Fragmented Nuclei (%)” value [8] was 15%, the “Population Healthy Nuclei (%)” value [8] was 63% and the “Population Hoechst High Intensity Objects (%)” value [8] was 2%. The “Population Membrane Permeable-Phenotype (%)” value [8] was 26%, the “Population Mitochondria Different-Phenotype (%)” value [8] was 91% and the “Population Mitotic Cells (%)” value [8] was 50%. For the same compound, the “Population Normal (%)” value [8] was 97%, the “Population Pyknosed Nuclei (%)” value [8] was 20% and the “Population Tubulin-Different-Phenotype (%)” value [8] was 73%. For the same compound, the “Total Cell Count” value [8] was 77, the “Population Apoptotic (%)” value [9] was 67% and the “Population Fragmented Nuclei (%)” value [9] was 31%. The “Population Healthy Nuclei (%)” value [9] was 45%, the “Population Hoechst High Intensity Objects (%)” value [9] was 15% and the “Population Membrane Permeable-Phenotype (%)” value [9] was 16%. The “Population Mitochondria Different-Phenotype (%)” value [9] was 7%, the “Population Mitotic Cells (%)” value [9] was 32% and the “Population Normal (%)” value [9] was 84%. The “Population Pyknosed Nuclei (%)” value [9] was 23%, the “Population Tubulin-Different-Phenotype (%)” value [9] was 40% and the “Total Cell Count” value [9] was 141. For the same compound, the “Population Apoptotic (%)” value [10] was 20%, the “Population Fragmented Nuclei (%)” value [10] was 38% and the “Population Healthy Nuclei (%)” value [10] was 55%. The “Population Hoechst High Intensity Objects (%)” value [10] was 11%, the “Population Membrane Permeable-Phenotype (%)” value [10] was 10% and the “Population Mitochondria Different-Phenotype (%)” value [10] was 4%. For the same compound, the “Population Mitotic Cells (%)” value [10] was 80%, the “Population Normal (%)” value [10] was 88% and the “Population Pyknosed Nuclei (%)” value [10] was 5%. The “Population Tubulin-Different-Phenotype (%)” value [10] was 42%, the “Total Cell Count” value [10] was 102 and the “Population Apoptotic (%)” value [11] was 70%. For the same compound, the “Population Fragmented Nuclei (%)” value [11] was 31%, the “Population Healthy Nuclei (%)” value [11] was 50% and the “Population Hoechst High Intensity Objects (%)” value [11] was 38%. For the same compound, the “Population Membrane Permeable-Phenotype (%)” value [11] was 16%, the “Population Mitochondria Different-Phenotype (%)” value [11] was 15% and the “Population Mitotic Cells (%)” value [11] was 30%. For the same compound, the “Population Normal (%)” value [11] was 61%, the “Population Pyknosed Nuclei (%)” value [11] was 18% and the “Population Tubulin-Different-Phenotype (%)” value [11] was 47%. For the same compound, the “Total Cell Count” value [11] was 172, the “Population Apoptotic (%)” value [12] was 25% and the “Population Fragmented Nuclei (%)” value [12] was 29%. The “Population Healthy Nuclei (%)” value [12] was 67%, the “Population Hoechst High Intensity Objects (%)” value [12] was 15% and the “Population Membrane Permeable-Phenotype (%)” value [12] was 30%. The “Population Mitochondria Different-Phenotype (%)” value [12] was 10%, the “Population Mitotic Cells (%)” value [12] was 75% and the “Population Normal (%)” value [12] was 84%. The “Population Pyknosed Nuclei (%)” value [12] was 2%, the “Population Tubulin-Different-Phenotype (%)” value [12] was 43% and the “Total Cell Count” value [12] was 158.
